As usually defined, the EC50 is the concentration needed to bring the measured effect to its halfway point. The low end stands for an effect from little substance, the high end for a need for much substance.

For the test, the target named is Galectin-3 (Homo sapiens, UniProt P17931). Nature of the test: Binding affinity to human galectin 3 by surface plasma resonance analysis. In short, it runs like this: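 Recombinant human Gal-3 amine-coupled to a CM5 chip (about 1000 RU) with an ethanolamine reference channel. Analytes were serially diluted in 0.01 M HEPES pH 7.4, 0.15 M NaCl and 0.005% P20, then run at 25 °C and 30 μL/min with 120 s association and 300 s dissociation, followed by 3 M MgCl2 regeneration. EC50 was taken from the fitted binding curve.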
Sequence of Galectin-3 (P17931 whole entry): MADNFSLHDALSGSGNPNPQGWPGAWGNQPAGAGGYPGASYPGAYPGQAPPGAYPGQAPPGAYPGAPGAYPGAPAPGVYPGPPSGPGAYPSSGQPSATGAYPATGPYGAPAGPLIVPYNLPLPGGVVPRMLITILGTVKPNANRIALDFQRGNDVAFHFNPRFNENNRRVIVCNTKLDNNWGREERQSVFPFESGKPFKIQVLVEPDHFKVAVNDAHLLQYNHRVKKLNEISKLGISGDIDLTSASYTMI

Compound `CC(=O)N[C@H]1[C@@H](OCCOCCOCCN=[N+]=[N-])O[C@H](CO)[C@H](O)[C@@H]1O` gave an EC50 greater than 1000 µM. As for `CC(=O)N[C@H]1[C@@H](OCCOCCOCCN=[N+]=[N-])O[C@H](CO)[C@H](O)[C@@H]1O[C@@H]1O[C@H](CO)[C@H](O)[C@H](O)[C@H]1O`, the figure is greater than 1000 µM; as for `[N-]=[N+]=NCCOCCOCCO[C@@H]1O[C@H](CO)[C@@H](O[C@@H]2O[C@H](CO)[C@H](O)[C@H](O)[C@H]2O)[C@H](O)[C@H]1O`, greater than 1000 µM.

These data come from BindingDB's records for doi:10.1016/j.bmc.2022.116974 (University of Maryland, 2022).
